Reference: the RNAGym collection of RNA variant scans (doi:10.1038/nmeth.2970)

B1: NELF-E aptamer (parent)
chain: CCCAACGACUGCCGAGCGAGAUUACGCUUGAGCGCCCCACUGAGGAUGCCCACGGGCGAUUGGGGCACGG

Variants of: B1
Assay: HiTS-RAP
Conditions: with NELF-E (Drosophila)
In short: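 Kd came from weighted Hill fits to the first binding curve, with intensities normalised to sequencing intensity and averaged per sequence, keeping only fits whose variance was below 1,000,000. That curve was imaged on an Illumina GAIIx flowcell, where sequenced aptamer DNA templates with a T7 promoter and ter site had been transcribed in situ by T7 RNA polymerase and halted by GST-Tus (30 minutes, 37°C). Before each image, clusters equilibrated for 30 minutes at room temperature with NELF-E-mOrange at 0.064 to 1000 nM in HEPES binding buffer.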

Variant | Kd [nM]
C9A | 5.07
U10G U28C | 8.85
A4G U10A | 5.89
A4G U10C | 5.06
U29G C36U | 9.64
A4G U28C | 9.05
A4G U28G | 6.58
G18A A24G | 5.85
A8U U10G | 5.41
U41G U60C | 9.67
C12U C17G | 6.2
C6U A52U | 23.1
U22G C37A | 14.6
A8G G32A | 5.07
A4G G48A | 11
U29G A39G | 7.69
U10G A43U | 75.2
U10A A31G | 9.84
A5U G20U | 7.83
A5U G20A | 6.68
C12U G34A | 5.3
G7U G14A | 6.59
C6G G63A | 19.7
G20C | 5.82

Variant | Kd [nM]
A8G U28G | 6.24
A8G U28C | 7.19
U41G C53U | 3.62
A5U A24U | 6.21
C35A | 6.56
U10C G55U | 9.22
U22G U41G | 5.36
G7C A8G | 5.81
U10G G54A | 12
A5U G14U | 6.34
A8U G65U | 8.03
A4G A8G | 5.83
C37A U41G | 15.9
A4G G30U | 5.76
C9G U28C | 9.43
U10G C27U | 3.87
G16U U29C | 6.55
A4G C17G | 5.57
C57U A67G | 4.59
C13G C33U | 5.79
U10G U47G | 6.24
G16U G18A | 7.17
A5G A19U | 7.26
G64A A67G | 4.84

Variant | Kd [nM]
A5U U41G | 6.01
G7U U47G | 7.97
C12G G55A | 7.66
U10G A19U | 4.96
U22G C35A | 7.18
G16A A24G | 6.88
A4U A8G | 6.19
U22G G30A | 5.32
G11A U22G | 6.03
U22G A39G | 8.32
G7U C12U | 5.94
A39U U41A | 109
U47G | 6.05
C40U | 56.6
G16U A39U | 23.5
U29G U41G | 5.31
U29G U41A | 78.7
U29G U47G | 6.21
C6G U29G | 4.97
A4U C66U | 5.14
A8G A24G | 6.27
A19G A31G | 6.72
G55U | 6.36
A5G C6G | 5.46

Variant | Kd [nM]
A31G A52U | 21.5
U10G A31U | 5.87
G54A C66U | 16.9
A4U U47A | 12.5
U22G G63C | 39.6
A19G G65U | 7.38
U41G U47G | 7.59
C12G A21U | 6.04
A4G C53U | 3.85
G11U A59G | 17.7
G7U G18U | 6.84
A5G G45U | 7.32
A5U U10A | 7.7
A5U U10C | 4.96
A5U U10G | 5.49
U22G U29A | 5.82
C6U G55A | 7.75
G14U G48A | 13.2
A4G G44A | 54.3
G7U C17U | 6.16
U10G A59U | 71.4
A8G G55A | 10
G69C | 5.52
G14A C57U | 6.72

Variant | Kd [nM]
U10G G58U | 8.62
A4G A43C | 90.1
C13G U29A | 4.9
C6G U10G | 4.77
G7U | 5.55
G7A | 5.61
G7U U22C | 5.8
A8U G55A | 8.25
A8U G55U | 7.57
U10G C33G | 5.96
A19G G54A | 15.1
C6G G14U | 6.12
A5U G11U | 6.52
A8U G34A | 6.21
U29G A46G | 22.4
C6G G7U | 5.56
C6G G7C | 7.44
A5G A59G | 29.5
C13G A39G | 9.58
U10G C36U | 6.99
U10G C57U | 5.61
G7U C57U | 6.23
U22G U47G | 7.29
U10G G64U | 7.3

Variant | Kd [nM]
U23G A43G | 25.1
A5G A52G | 4.26
A4U G63U | 11.1
A5U C13G | 5.56
A5U C13U | 7.12
A4G C12U | 5.25
A5U A67U | 7.25
G32A | 4.35
C12G U22C | 6.9
G14U A43U | 84.4
C13U A52U | 10.1
G7A U29G | 6.46
A52U | 15.4
G45C | 39.5
A39G C57U | 9.77
C27G U29G | 5.43
A5G G54A | 12.9
C6G A21U | 5.06
G14A G16U | 6.52
U23G G63A | 20.3
G7A C9G | 5.55
U23G G56A | 8.2
C13U C17U | 4
G14U G26U | 6.16

Variant | Kd [nM]
A24G C35U | 9.45
A4U A21U | 6.22
A4U A21G | 5.7
G14U C25G | 8.18
U28A U29A | 4.14
U10G C53G | 6.55
C12G C13G | 5.01
A5U G54A | 13.9
C6G U47A | 10.5
C13U G14U | 5.39
A5G G48A | 12.6
A4G G34A | 7.45
A8G C37U | 10.1
C6G G48U | 5.75
U29A C37U | 7.5
G7U G20U | 7.06
A8U C33U | 6.3
C9G C53U | 4.66
U61C A67G | 68.2
U22G U28G | 6.89
U29G G44U | 8.78
U28C U41C | 98.6
A4G C9A | 6.66
